Active and inactive are the calls of the source. The calls are words filed in the database; no cut-off is given here.
Experiments:
[1] = target: T1, 5-hydroxytryptamine receptor 2C (Homo sapiens) (UniProt P28335); experiment: Agonist activity at human 5HT2C receptor expressed in HEK293 cells by measuring intracellular calcium mobilization upto 10 uM; assay type: functional, cell-based
T1 sequence (whole entry): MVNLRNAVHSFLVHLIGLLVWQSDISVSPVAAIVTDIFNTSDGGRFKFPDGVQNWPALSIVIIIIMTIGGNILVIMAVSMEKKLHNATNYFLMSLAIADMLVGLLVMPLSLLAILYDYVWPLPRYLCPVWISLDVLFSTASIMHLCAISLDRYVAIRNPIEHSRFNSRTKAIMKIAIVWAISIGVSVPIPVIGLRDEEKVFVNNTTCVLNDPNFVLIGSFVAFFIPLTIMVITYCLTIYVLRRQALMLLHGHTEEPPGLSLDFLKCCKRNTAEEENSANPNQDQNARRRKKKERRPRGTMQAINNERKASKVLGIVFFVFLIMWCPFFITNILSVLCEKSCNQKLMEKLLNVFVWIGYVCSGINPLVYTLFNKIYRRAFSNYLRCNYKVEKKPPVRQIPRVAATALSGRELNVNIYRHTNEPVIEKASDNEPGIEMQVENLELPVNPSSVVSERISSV

[2] = target: T2, 5-hydroxytryptamine receptor 2A (Homo sapiens, UniProt P28223); experiment: Agonist activity at human 5HT2A receptor expressed in HEK293 cells by measuring intracellular calcium mobilization upto 10 uM; assay type: functional, cell-based
T2 sequence (P28223 whole entry): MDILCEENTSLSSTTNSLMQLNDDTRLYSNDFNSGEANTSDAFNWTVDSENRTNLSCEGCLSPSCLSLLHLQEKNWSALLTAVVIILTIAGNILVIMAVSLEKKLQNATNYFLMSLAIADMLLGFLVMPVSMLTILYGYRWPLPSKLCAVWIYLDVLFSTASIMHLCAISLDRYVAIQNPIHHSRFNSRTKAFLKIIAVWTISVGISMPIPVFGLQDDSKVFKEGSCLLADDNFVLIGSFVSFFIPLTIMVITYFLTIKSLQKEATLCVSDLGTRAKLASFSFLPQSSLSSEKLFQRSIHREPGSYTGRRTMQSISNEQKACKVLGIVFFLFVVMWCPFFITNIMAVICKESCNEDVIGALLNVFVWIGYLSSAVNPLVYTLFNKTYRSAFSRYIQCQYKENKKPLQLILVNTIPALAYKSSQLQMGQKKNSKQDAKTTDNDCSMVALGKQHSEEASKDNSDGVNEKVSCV

[3] = target: T3, 5-hydroxytryptamine receptor 2B (Homo sapiens, UniProt P41595); experiment: Agonist activity at human 5HT2B receptor expressed in HEK293 cells by measuring intracellular calcium mobilization upto 10 uM; assay type: functional, cell-based
T3 sequence (P41595 whole entry): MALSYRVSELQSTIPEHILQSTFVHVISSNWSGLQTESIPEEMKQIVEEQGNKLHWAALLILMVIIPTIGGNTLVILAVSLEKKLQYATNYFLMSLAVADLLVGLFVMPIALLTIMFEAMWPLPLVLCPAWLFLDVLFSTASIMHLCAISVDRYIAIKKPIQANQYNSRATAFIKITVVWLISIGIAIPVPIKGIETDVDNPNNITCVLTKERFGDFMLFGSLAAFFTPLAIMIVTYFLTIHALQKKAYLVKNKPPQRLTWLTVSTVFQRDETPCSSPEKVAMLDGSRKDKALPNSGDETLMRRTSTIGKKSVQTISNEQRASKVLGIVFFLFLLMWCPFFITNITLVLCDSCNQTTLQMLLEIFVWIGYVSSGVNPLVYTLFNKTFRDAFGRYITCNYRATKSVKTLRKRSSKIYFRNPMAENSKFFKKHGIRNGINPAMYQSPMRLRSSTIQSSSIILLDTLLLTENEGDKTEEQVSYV

[4] = target: T3, 5-hydroxytryptamine receptor 2B; experiment: Displacement of [3H]5-HT from human 5HT2B receptor expressed in HEK293 cells; assay type: cell-based
[5] = target: T2, 5-hydroxytryptamine receptor 2A; experiment: Displacement of [3H]ketanserin from human 5HT2A receptor expressed in HEK293 cells; assay type: cell-based
[6] = target: T4, 5-hydroxytryptamine receptor 2C (Homo sapiens, UniProt P28335); experiment: Displacement of [3H]mesulergine from human 5HT2C receptor expressed in HEK293 cells; assay type: cell-based
T4 sequence (P28335 whole entry): T1 sequence (whole entry)

[7] = Bioavailability in rat at 3 mg/kg, po; assay type: ADME, organism-based; conditions: in vivo
Procedure, shortened: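 Oral dosing was 3 mg free base/kg by gavage (5 mL/kg) to male rats (n = 3), from 0.6 mg free base/mL in 0.5% w/v Methocel with 5% DMSO. The iv reference arm was 1 mg free base/kg as a bolus (2 mL/kg) in 25% (v/v) aqueous PEG400 with 5% (v/v) DMSO, n = 3.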

[8] = Clearance in rat blood; assay type: ADME, organism-based; conditions: whole blood
Procedure, shortened: (§1)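 Male rats (n = 3) received a 1 mg free base/kg iv bolus (2 mL/kg) of a 0.5 mg free base/mL solution in 25% (v/v) aqueous PEG400 containing 5% (v/v) DMSO. Brain penetration was assessed at 1 h.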

[9] = target: T1, 5-hydroxytryptamine receptor 2C (Homo sapiens); experiment: Antagonist activity at human 5HT2C receptor expressed in HEK293 cells by measuring intracellular calcium mobilization; assay type: functional, cell-based
Procedure, shortened: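 Antagonism measured as blockade of the 5-HT-evoked response at the human receptor, with affinity expressed as pKb.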

[10] = Ratio of drug level in brain to plasma in rat; assay type: ADME; conditions: brain and plasma; procedure, shortened: as §1

In the case of COc1ccc(N2Cc3c(c4cc(Cl)c(Cl)cc4n3C)C2=O)cc1OCCN1CCC(C)CC1, the Activity [1] is reported as “inactive”, the Activity [2] is reported as “inactive” and the Activity [3] is reported as “inactive”.

With COc1ccc2c(c1)c1c(n2C)CN(c2ccc(OC)c(OCCN3CCCCC3)c2)C1=O the Activity [1] was “inactive”, the Ki [4] was 794 nM and the Activity [2] was “inactive”. For the same compound, the Activity [3] was “inactive”, the Ki [5] was 1000 nM and the Ki [6] was 31.6 nM.

In the case of COc1ccc(N2Cc3c(c4ccccc4n3C)C2=O)cc1OCCN1CCCCC1.Cl, the Activity [1] is reported as “inactive”, the Ki [4] is reported as 200 nM and the Activity [2] is reported as “inactive”. The Activity [3] was “inactive”, the Ki [5] was 501 nM and the Ki [6] was 6.31 nM. The bioavailability [7] was 15% and the clearance [8] was 53 mL/min/kg.

For COc1ccc(N2Cc3sc4ccccc4c3C2=O)cc1OCCN1CCCCC1, the Activity [1] was “inactive”, the Ki [4] was > 631 nM and the Activity [2] was “inactive”. The Activity [3] was “inactive”, the Ki [5] was 398 nM and the Ki [6] was 3.16 nM.

For COc1ccc(N2Cc3c(c4ccc(Cl)cc4n3C)C2=O)cc1OCCN1CCC(C)CC1, the Activity [1] was “inactive”, the Ki [4] was 200 nM and the Activity [2] was “inactive”. The Activity [3] was “inactive”, the Ki [5] was 251 nM and the Ki [6] was 3.98 nM.

In the case of COc1ccc(N2C(=O)c3c(n(C)c4ccccc34)C2C)cc1OCCN1CCCCC1 (configuration not stated), the Activity [1] is reported as “inactive”, the Activity [2] is reported as “inactive” and the Activity [3] is reported as “inactive”.

In the case of COc1ccc2c(c1)c1c(n2C)CN(c2ccc(OC)c(OCCN3CCC(C)CC3)c2)C1=O, the Activity [1] is reported as “inactive”, the Activity [2] is reported as “inactive” and the Activity [3] is reported as “inactive”.

For COc1ccc(N2Cc3sc4ccccc4c3C2=O)cc1OCCN1CCC(C)CC1, the Activity [1] was “inactive”, the pKb [9] was 8.7 and the Ki [4] was 200 nM. The Activity [2] was “inactive”, the Activity [3] was “inactive” and the Ki [5] was > 794 nM. The Ki [6] was 1.58 nM.

With COc1ccc(N2Cc3c(c4cc(Cl)ccc4n3C)C2=O)cc1OCCN1CCCCC1 the Activity [1] was “inactive”, the Ki [4] was > 1000 nM and the Activity [2] was “inactive”. The Activity [3] was “inactive”, the Ki [5] was 158 nM and the Ki [6] was 2.51 nM. The bioavailability [7] was 21% and the clearance [8] was 39 mL/min/kg.

In the case of COc1ccc(N2Cc3c(c4cc(F)ccc4n3C)C2=O)cc1OCCN1CCCCC1, the Activity [1] is reported as “inactive”, the Activity [2] is reported as “inactive” and the Activity [3] is reported as “inactive”.

In the case of COc1ccc(N2Cc3cc4ccccc4cc3C2=O)cc1OCCN1CCCCC1, the Activity [1] is reported as “inactive”, the Activity [2] is reported as “inactive” and the Activity [3] is reported as “inactive”.

For COc1ccc(N2Cc3c(c4ccc(F)cc4n3C)C2=O)cc1OCCN1CCC(C)CC1, the Activity [1] was “inactive”, the pKb [9] was 7.5 and the Ki [4] was 251 nM. For the same compound, the Activity [2] was “inactive”, the Activity [3] was “inactive” and the Ki [5] was 251 nM. The Ki [6] was 15.8 nM.

With COc1ccc(N2Cc3c(c4cccc(F)c4n3C)C2=O)cc1OCCN1CCCCC1 the Activity [1] was “inactive”, the Activity [2] was “inactive” and the Activity [3] was “inactive”.

For COc1ccc(N2Cc3c(c4cc(Cl)c(Cl)cc4n3C)C2=O)cc1OCCN1CCCCC1, the Activity [1] was “inactive”, the Ki [4] was 200 nM and the Activity [2] was “inactive”. For the same compound, the Activity [3] was “inactive”, the Ki [5] was 501 nM and the Ki [6] was 6.31 nM.

For COc1ccc(N2Cc3c(c4cc(F)ccc4n3C)C2=O)cc1OCCN1CCC(C)CC1, the Activity [1] was “inactive”, the pKb [9] was 8.6 and the Ki [4] was 63.1 nM. For the same compound, the Activity [2] was “inactive”, the Activity [3] was “inactive” and the Ki [5] was 158 nM. For the same compound, the Ki [6] was 2.51 nM.

With COc1ccc(N2Cc3c(c4ccc(Cl)cc4n3C)C2=O)cc1OCCN1CCCCC1 the Activity [1] was “inactive”, the Ki [4] was 158 nM and the Activity [2] was “inactive”. The Activity [3] was “inactive”, the Ki [5] was 316 nM and the Ki [6] was 5.01 nM.

In the case of COc1ccc(N2Cc3c(c4cccc(F)c4n3C)C2=O)cc1OCCN1CCC(C)CC1, the Activity [1] is reported as “inactive”, the Ki [4] is reported as 31.6 nM and the Activity [2] is reported as “inactive”. For the same compound, the Activity [3] was “inactive”, the Ki [5] was 251 nM and the Ki [6] was 2.51 nM.

For COc1ccc(N2Cc3c(c4ccc(F)cc4n3C)C2=O)cc1OCCN1CCCCC1, the Activity [1] was “inactive”, the Ki [4] was > 10000 nM and the Activity [2] was “inactive”. For the same compound, the Activity [3] was “inactive”, the Ki [5] was > 10000 nM and the Ki [6] was 12.6 nM.

With COc1ccc(N2Cc3c(c4cc(Cl)ccc4n3C)C2=O)cc1OCCN1CCC(C)CC1 the Activity [1] was “inactive”, the pKb [9] was 8.6 and the Ki [4] was 39.8 nM. The Activity [2] was “inactive”, the Activity [3] was “inactive” and the Kp [10] was 1. It also gave a Ki [5] of 126 nM, a Ki [6] of 3.16 nM and a bioavailability [7] of 44%. For the same compound, the clearance [8] was 23 mL/min/kg.

— ChEMBL document CHEMBL1146275, “5-HT2C antagonists based on fused heterotricyclic templates: design, synthesis and biological evaluation” (Bioorg Med Chem Lett, 2007)
